An excerpt weighted towards active compounds, which were near 1.8% of everything screened.
MsrA inh – bovine MsrA enzyme inhibitors, primary screen, biochemical, absorbance, HTS; Methionine sulfoxide reductase A (Bos taurus); purified bovine MsrA, absorbance read-out; 360,000 compounds, 0.75% hits; inhibition, % at 15.5 µM; AID 651718, 2012; in the data active = inhibition above about 4.5%;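 note: 0% = vehicle wells with enzyme and 100% = reference inhibitor wells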
MT1-MMP act inh – blockers of MT1-MMP proenzyme processing, primary screen, HT1080 RFP-PRO-GFP cells, GFP/RFP fluorescence | GFP/RFP ratio fluorescence, overnight; percent of plate control window, DMSO zero | GFP/RFP ratio change, % at 20 µM | 360,000 compounds, 0.061% hits | AID 651647, 2012;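 active = GFP/RFP ratio change of at least 30% with cell ATP level not reduced by more than half and red fluorescence within 50% of control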
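Assay system – RFP-PRO-GFP reporter HT1080 cells · Compound dosing – single dose of 20 µM compound, 1% DMSO final · Incubation – overnight compound exposure at 37 °C · Measure – GFP/RFP fluorescence ratio · Benchmarks – DMSO wells and RFP-L50D-GFP cells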
MIN6 prolif-1 – inducers of MIN6 beta-cell proliferation, primary screen, ATP luminescence, uHTS | MIN6 cells proliferation, ATPlite luminescence, 48 h; cells starved in 0.2% serum; 100% = growth in 10% serum | proliferation, % at 10 µM | 330,000 compounds, 0.29% hits;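 active = compounds whose signal lies at least 3.5 SD above the mean of all wells on their plate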;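 note: 0% = DMSO-treated cells in low-serum medium and 100% = 10% serum control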
SKN-1 block – suppressors of acrylamide-induced Pgst-4::GFP reporter in worms, primary screen, SKN-1 inhibitor project, whole organism, uHTS, GFP/RFP fluorescence ratio, strain VP596; C. elegans VP596 Pgst-4::GFP/RFP ratio, 24 h; inhibition, % at 21.8 µM; 360,000 compounds, 0.49% hits; AID 624304, 2012;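 active = interference check ratio from 0.5 to 1.5 plus GFP to RFP signal ratio inhibition reaching or exceeding a fixed threshold, cut at about 30% in these data, passing the limit was not always enough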
DAGLB inh – DAGLB lipase inhibitors, primary screen, biochemical, fluorescence, HTS. Diacylglycerol lipase-beta (Homo sapiens), Q8NCG7. HEK293T DAGLB membrane lysate, EnzChek fluorogenic substrate. 340,000 compounds, 0.059% hits. inhibition, % at 5.17 µM; in the data active = inhibition above about 34%;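 note: 0% = enzyme with vehicle and 100% = wells lacking enzyme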
Target sequence (Q8NCG7 whole entry, looked up): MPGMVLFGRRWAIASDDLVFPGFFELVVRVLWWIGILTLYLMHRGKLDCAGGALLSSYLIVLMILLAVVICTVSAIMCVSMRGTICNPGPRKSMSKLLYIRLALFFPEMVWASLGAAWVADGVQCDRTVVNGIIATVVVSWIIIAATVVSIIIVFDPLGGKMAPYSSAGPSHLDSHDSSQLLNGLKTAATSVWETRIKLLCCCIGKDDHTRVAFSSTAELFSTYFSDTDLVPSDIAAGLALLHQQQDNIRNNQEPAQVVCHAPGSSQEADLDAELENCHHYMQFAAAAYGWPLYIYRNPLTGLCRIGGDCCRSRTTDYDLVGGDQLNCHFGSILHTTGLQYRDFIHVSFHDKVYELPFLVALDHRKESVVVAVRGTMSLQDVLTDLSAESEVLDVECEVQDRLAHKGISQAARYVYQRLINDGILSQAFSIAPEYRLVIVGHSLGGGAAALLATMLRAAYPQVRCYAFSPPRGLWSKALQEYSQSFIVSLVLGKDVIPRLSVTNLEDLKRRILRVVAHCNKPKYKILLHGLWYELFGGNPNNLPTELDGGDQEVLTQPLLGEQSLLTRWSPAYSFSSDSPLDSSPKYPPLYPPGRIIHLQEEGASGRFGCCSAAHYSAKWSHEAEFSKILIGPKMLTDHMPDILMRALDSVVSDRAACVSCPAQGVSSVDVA
bovine MsrA act – bovine MsrA enzyme activators, primary screen, biochemical, absorbance, HTS; 360,000 compounds, 0.3% hits; purified bovine MsrA, absorbance read-out; activation, % at 10.6 µM; AID 602163, 2012; Methionine sulfoxide reductase A (Bos taurus); in the data active = activation above about 7.5%;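 note: 0% = vehicle and 100% = reference activator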
MIN6 prolif-2 – inducers of beta-cell proliferation in MIN6, confirmation, MIN6 cells, mouse. shares compounds with MIN6 prolif-1. ATPlite luminescence, 48 h; cells kept in 0.2% serum; scaled between 0.2% and 10% serum. proliferation increase, % at 50 µM. 920 tested, under 10 active. AID 463095, 2010;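 active = proliferation increase above 40% at any of the four tested concentrations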
Active calls of the source: *; . = not tested or not shown; ! = not confirmed by another sample.

SMILES	MsrA inh	MT1-MMP act inh	MIN6 prolif-1	SKN-1 block	DAGLB inh	bovine MsrA act	MIN6 prolif-2
O=C(OCC(=O)N1N=C(c2ccc(Cl)cc2)CC1c1ccco1)c1ccco1 (stereo not drawn)	1.7	-2.4	-5.5	5.8	-1.9	-1.6	.
COc1cc([N+](=O)[O-])ccc1NC(=O)c1cccc(NC(=O)C(C)C)c1	1.8	-2.2	7.8*	4.8	-3.4	-4.7	-3.2
O=C(NCc1ccco1)c1ccccc1	0.8	-3.6	-2.0	10.2	0.4	-4.3	.
O=C(O)c1c[nH]c2ccc(F)cc2c1=O	0.9	10.1	6.8*	4.3	-2.4	-7.8	2.5
COCC(C)n1c(SCC(=O)N2CC(=O)Nc3ccccc32)nc2ccccc2c1=O (stereo not drawn)	-0.8	-2.9	10.9*	3.5	2.3	0.5	1.3
CCN(CC)C(=S)SCC(=O)c1c(C)[nH]c2ccccc12	0.1	-7.1	0.0*	1.7	-0.3	-0.3	-5.8
CCN(CC)S(=O)(=O)c1ccc(N2CCOCC2)c(NC(=O)c2c3c(nc4ccccc24)CCC3)c1	0.0	-1.6	7.6*	2.8	-0.3	-4.5	-1.4
CC(C)COC(=O)N(C)C[C@H]1OCc2cnnn2CCCC(=O)N([C@@H](C)CO)C[C@H]1C	-0.5	-2.4	.	8.1	2.9	0.4	.
S=C(SCc1cc(Cl)cc2c1OCOC2)N1CCSCC1	2.9	.	.	.	.	.	.
CC(=O)c1c(C)nc2cc(Cl)ccc2c1N	1.2	3.3	5.5*	-24.6	-0.2	-3.9	5.9
Cc1c(C(=O)O)cccc1-c1ccc(/C=C2/NC(=O)N(c3ccccc3)C2=O)o1	3.8	-1.8	-1.3	-3.8	0.5	-14.1	.
CCOC(=O)C1=CCN(S(=O)(=O)c2ccc(Br)cc2)C1c1ccc(F)cc1 (stereo not drawn)	-0.2	.	.	.	.	.	.
CCOC(=O)Cc1cc(=O)n2[nH]c(C)c(-c3ccccc3)c2n1	1.2	24.7	6.1*	-16.0	3.4	-12.3	-2.8
CC(C)Cn1c(N)c(/C=N/NC(=O)c2ccc(Cl)cc2)c(=O)n(C)c1=O	-0.2	5.9	6.5*	-6.5	-0.7	-3.4	-0.6
CS(=O)(=O)c1ccc(-c2csc(-c3cccnc3)n2)cc1	0.8	-0.8	9.8*	10.2	-0.7	-4.1	2.9
CSC1=NC(=O)/C(=C/c2ccc(SC)cc2)S1	0.3	-6.0	-6.6	-18.2	3.5	-5.1	.
O=C(NC1CCCCC1)C(c1ccncc1)N(C(=O)c1ccco1)c1ccc(F)cc1 (stereo not drawn)	0.5	2.0	-0.3	6.0	-0.1	-1.4	.
CCOC(=O)c1sc(/N=C/N(C)C)nc1C	3.1	-3.3	2.7	13.0	-0.5	-1.5	.
CCN1CC(C)(C)N(C(=O)c2ccccc2)CC1(C)C	0.2	-2.1	.	2.7	-1.1	-2.8	.
O=c1c2ccccc2nc(SCc2cn3ccsc3n2)n1-c1ccccc1	2.5	-2.9	6.1*	-14.1	0.0	-2.2	-6.3
CCC(C)(C)n1nnnc1CN(Cc1cc2cc(OC)c(OC)cc2[nH]c1=O)C1CCCC1	0.1	-3.2	7.2*	2.9	0.3	-2.9	1.7
CC(C)CCNC(=O)COC(=O)/C=C/c1ccc2ccccc2n1	1.7	-3.4	7.2*	-11.9	1.0	-3.0	-2.3
O=C(Nc1ccc(-c2ccco2)cc1)C1CCCN(Cc2ccc(CO)o2)C1 (stereo not drawn)	-0.7	-0.5	10.9*	4.6	3.0	0.0	-5.8
CC1CCCCN1C(=O)COC(=O)c1cc([N+](=O)[O-])ccc1N (stereo not drawn)	0.5	0.4	14.7*	7.0	-1.2	-1.5	1.0
NC(=O)c1ncn2c(=O)n(CCCl)nnc12	1.5	.	.	.	.	.	.
SMILES	MsrA inh	MT1-MMP act inh	MIN6 prolif-1	SKN-1 block	DAGLB inh	bovine MsrA act	MIN6 prolif-2
CCCn1c(=N)c(S(=O)(=O)c2ccc(F)cc2)cc2c(=O)n3ccccc3nc21	0.0	2.9	17.3*	18.1	0.6	-3.8	-5.7
O=C(O)c1ccccc1SC1CC(=O)N(C2CCCCC2)C1=O (stereo not drawn)	.	-0.9	9.9*	7.8	2.0	2.4	-6.4
O=C(COC(=O)C1CCC1)Nc1ccc(Cl)cn1	0.7	0.3	0.5	-4.1	-0.8	-5.5	.
CCOC(=O)c1ccccc1NC(=O)c1cccs1	0.2	0.2	7.4*	2.6	-10.3	-6.5	3.9
CCC(Cc1ccccc1)NC(=O)Cn1cccc1C(=O)c1ccccc1 (stereo not drawn)	-0.1	-4.6	16.2*	15.3	-1.1	-0.5	-5.5
CCCc1cc(=O)[nH]c(SCC(=O)NC2CCCc3ccccc32)n1 (stereo not drawn)	0.4	4.8	-0.6	-4.9	1.7	-4.5	.
COC(=O)C1=C(C)NC(C)=C([N+](=O)[O-])C1c1ccccc1C(F)(F)F (stereo not drawn)	-0.7	0.7	14.1*!	-5.1	0.2	-6.1	-5.5
COc1ccccc1C(=O)Nc1sc(C(=O)N2CCCC2)c(C)c1C#N	1.8	0.5	8.8*	4.7	0.8	-0.5	9.6
O=C(NC1CCCCC1)C1CCC(=O)N(C2CC2)C1 (stereo not drawn)	0.0	1.1	11.4*	7.5	-0.1	-3.7	-0.8
CC(C)CN=CC1=C(O)c2ccccc2C1=O	4.1	-0.4	-0.1	21.3	1.7	-5.4	.
C[C@@H]1ON(C)[C@H]2C[C@H]3c4cc(-c5cccc(Cl)c5)ccc4CCN3C[C@@H]12	-0.4	.	.	.	.	.	.
CC(=O)C1CCN(Cc2ccccc2)CC1	1.5	-1.7	5.8	-19.9	-4.4	-11.9	.
Cc1snc(S(=O)(=O)/C(C#N)=N\Nc2ccccc2)c1C#N	2.9	1.8	-1.6	-3.8	1.4	-1.3	.
COc1ccc(C2CC(c3cccc(OC)c3)n3nc(N)nc3N2)cc1 (stereo not drawn)	0.7	-1.8	9.1*	-8.8	3.1	-1.3	1.8
COCCn1c(SCCCc2ccccc2)nc2c1c(=O)[nH]c(=O)n2C	0.7	4.5	5.5*	-6.3	2.0	-5.4	-4.6

Screening data deposited in PubChem by several laboratories.
